The record followed here is ChEMBL document CHEMBL1148326, “Chemometric studies on the bactericidal activity of quinolones via an extended VolSurf approach” (2004).

Format in all cases: functional
For test [1], the system named is Enterococcus faecalis. Briefly: Antibacterial activity was evaluated against Enterococcus faecalis. In a few lines:
(§1)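 MIC against aerobic bacteria, measured at Bayer AG, by standard agar dilution or broth microdilution per NCCLS M7-A5 guidelines. MIC taken as lowest concentration visibly inhibiting growth after in vitro incubation, read when untreated culture growth becomes visible; expressed as log 1/C.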

Test [2] has as its system Escherichia coli. Kind of test: Antibacterial activity was evaluated against Escherichia coli. In a few lines:
as §1

Test [3] has as its system Pseudomonas aeruginosa. Kind of test: Antibacterial activity was evaluated against Pseudomonas aeruginosa. In a few lines:
as §1

Test [4] concerns Staphylococcus aureus. Briefly: Antibacterial activity was evaluated against Staphylococcus aureus. Summed up: as §1
Test [5] has as its system Enterococcus faecalis. Briefly: Antibacterial activity evaluated against Enterococcus faecalis. In a few lines: as §1

Each structure is given as a SMILES string.

As to `C[C@@]12CN(c3c(F)cc4c(=O)c(C(=O)O)cn(C5C[C@@H]5F)c4c3F)C[C@@H]1CCCN2` (some centres not stated), the “Log 1/C” value in test [1] was 6.86; in test [2], 7.46; in test [3] it was 6.25; in test [4] it was 7.16.
As to `O=C(O)c1cn(C2CC2)c2cc(N3C[C@@H]4CCCN[C@@H]4C3)c(F)cc2c1=O`, the “Log 1/C” value was found to be 6.21 in test [5], 7.12 in test [2], 5.92 in test [3] and 7.12 in test [4].
Turning to `CCn1cc(C(=O)O)c(=O)c2cc(F)c(N3CCNCC3)cc21` [NORFLOXACIN], the “Log 1/C” value was 5.55 in test [5], 6.76 in test [2], 5.85 in test [3] and 5.55 in test [4].
In the case of `O=C(O)c1cn(C2CC2)c2cc(N3C(=O)C=CC3=O)c(F)cc2c1=O`, the “Log 1/C” value in test [5], in test [2], in test [3] and in test [4] was 3.43 throughout.
Turning to `O=C(O)c1cn(C2CC2)c2cc(N3CCN(C(CO)(CO)CO)CC3)c(F)cc2c1=O`, the “Log 1/C” value in test [5] is listed as 4.13; in test [2], 5.34; in test [3], 3.53; in test [4], 4.74.
Take `O=C(O)c1cn(C2CC2)c2cc(N3CCN(c4ccncc4)CC3)c(F)cc2c1=O`: the “Log 1/C” value came to 4.71 in test [5], 5.91 in test [2], 3.5 in test [3] and 5.61 in test [4].
On the same counts, the results for `CN1CCN(c2c(F)cc3c(=O)c(C(=O)O)cn4c3c2OC(C(C)(C)C)=C4)CC1` are 4.14, 4.44, 3.53 and 3.84.
Consider `CC(=O)N1CCC[C@H]2CN(c3c(F)cc4c(=O)c(C(=O)O)cn(C5CC5)c4c3Cl)C[C@H]21`, for which the “Log 1/C” value is given as 5.65 in test [5], 5.35 in test [2], 3.84 in test [3] and 5.95 in test [4].
Turning to `CC1CN(c2c(F)cc3c(=O)c(C(=O)O)cn(C4CC4)c3c2Cl)CC(C)N1` (configuration not stated), the “Log 1/C” value in test [5] came to 5.93; in test [2], 7.16; in test [3], 5.63; in test [4], 6.54.
Turning to `C=CCN1CCN(c2cc3c(cc2F)c(=O)c(C(=O)O)cn3C2CC2)CC1`, the “Log 1/C” value in test [5] is given as 5.61; in test [2] it was 6.82; in test [3], 5.31; in test [4], 6.21.
For `O=C(O)c1cn(C2CC2)c2c(F)c(N3Cc4cccnc4C3)c(F)cc2c1=O`, in that order: 7.73, 6.53, 5.02 and 7.44.
For `CN1CCC[C@@H]2CN(c3c(F)cc4c(=O)c(C(=O)O)cn(C5CC5)c4c3Cl)C[C@@H]21`, the “Log 1/C” value in test [5] was 6.23; in test [2], 7.15; in test [3] it was 5.32; in test [4] it was 6.83.
For the molecule `COc1c(N2C[C@@H]3CCCN[C@@H]3C2)c(F)cc2c(=O)c(C(=O)O)cn(C3CC3)c12` [MOXIFLOXACIN], the “Log 1/C” value is given as 6.55 in test [1], 7.46 in test [2], 5.64 in test [3] and 7.16 in test [4].
Consider `O=C(O)c1cn(C2CC2)c2c(F)c(N3C[C@H]4CCCN[C@H]4C3)c(F)cc2c1=O`, for which the “Log 1/C” value in test [5] came to 6.53; in test [2], 7.45; in test [3], 5.63; in test [4], 6.84.
For `C[C@H]1COc2c(N3CCN(C)CC3)c(F)cc3c(=O)c(C(=O)O)cn1c23.C[C@H]1COc2c(N3CCN(C)CC3)c(F)cc3c(=O)c(C(=O)O)cn1c23.O` [LEVOFLOXACIN], in that order: 6.2, 7.41, 6.2 and 6.5.
For `CN1CCN(c2nc3c(cc2Cl)c(=O)c(C(=O)O)cn3C2CC2)CC1`, in that order: 4.35, 6.77, 4.96 and 4.96.
For `CC1=C(C)n2cc(C(=O)O)c(=O)c3c(F)c(F)c(N4CCN(C5CC5)CC4)c(c32)O1`, in that order: 4.12, 4.12, 3.51 and 4.42.
For the molecule `O=C(O)c1cn2c3c(c(N4CCN(C5CC5)CC4)c(F)cc3c1=O)OC1=C2CCC1`, the “Log 1/C” value in test [5] is recorded as 4.75; in test [2], 4.15; in test [3], 3.54; in test [4], 4.75.
